The test system of experiment [1] is L1210 (mouse). Description: Compound was evaluated for antitumor activity against mice implanted with lymphatic leukemia L1210 cells (10e6 tumor cells) after intraperitoneal administration of 50 mg/kg per injection (single dose on day 1). The conditions noted are these: L1210, ip, 24 h.
Experiment [2] relates to L1210. Briefly: Effect of the compound(10 uM) on DNA synthesis in L1210 cells in culture measured as incorporation of [3H]L-Leu. It is filed as functional, Mus musculus. The conditions noted are these: in the assay text read “protein synthesis” for “DNA synthesis”. The gist of the method:
(§1)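 Cultured L1210 cells were treated with agent at 2.5–50 μM. Labeled precursor incorporation is reported as percent of control: [3H]dThd into DNA, […] into DNA and RNA, and [3H]L-Leu into protein.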

For experiment [3], the system named is L1210. Briefly: Effect of the compound(10 uM) on DNA synthesis in L1210 cells in culture measured as incorporation of [5-3H]-Urd. Format: functional, Mus musculus.
In experiment [4] the test system is L1210. Description: Effect of the compound(10 uM) on RNA synthesis in L1210 cells in culture measured as incorporation of [5-3H]-Urd. It is filed as functional, Mus musculus. The gist of the method: as §1
The test system of experiment [5] is L1210. Briefly: Concentration required to inhibit proliferation of cultured lymphoid leukemia L1210 cells to 50% growth over 48 hours. It is filed as functional, cell-based. The following applies: Mus musculus, L1210, 48 h. The gist of the method:
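Cultured lymphoid leukemia L1210 cells were exposed to agent for 48 h. IC50 is the micromolar concentration that holds proliferation to 50% growth.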

Experiment [6] has as its system L1210. Briefly: Effect of the compound(25 uM) on DNA synthesis in L1210 cells in culture measured as incorporation of [3H]L-Leu. The conditions noted are these: in the assay text read “protein synthesis” for “DNA synthesis”. Format: functional, Mus musculus. The gist of the method:
as §1

In experiment [7] the test system is L1210. Briefly: Effect of the compound(25 uM) on DNA synthesis in L1210 cells in culture measured as incorporation of [3H]dThd. Format: functional, Mus musculus. The gist of the method:
as §1

Experiment [8] relates to L1210. Description: Effect of the compound(25 uM) on DNA synthesis in L1210 cells in culture measured as incorporation of [5-3H]-Urd. It is filed as functional, Mus musculus. The gist of the method:
as §1

Experiment [9] deals with L1210. Briefly: Effect of the compound(25 uM) on RNA synthesis in L1210 cells in culture measured as […]. It is filed as functional, Mus musculus.
Experiment [10] deals with L1210. Briefly: Effect of the compound(5 uM) on DNA synthesis in L1210 cells in culture measured as incorporation of [3H]-L-Leu. It is filed as functional, Mus musculus. The following applies: in the assay text read “protein synthesis” for “DNA synthesis”. The gist of the method:
as §1

The test system of experiment [11] is L1210. Description: Effect of the compound(5 uM) on DNA synthesis in L1210 cells in culture measured as incorporation of [5-3H]-Urd. It is filed as functional, Mus musculus. The gist of the method: as §1
Experiment [12] concerns L1210. Briefly: Effect on the mitosis of cultured L1210 cells measured in metaphase at 12 hours and 0 uM concentration. It is filed as functional, Mus musculus. The gist of the method:
(§2)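 Cultured L1210 cells were exposed for 12 h to 0, 3, 10, 30, 50 or 100 μM agent. Read-out was the percentage of cells in metaphase.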

Experiment [13] deals with L1210. Description: Effect on the mitosis of cultured L1210 cells measured in metaphase at 12 hours and 10 uM concentration. Format: functional, Mus musculus. The gist of the method: as §2
Experiment [14] deals with L1210. Description: Effect on the mitosis of cultured L1210 cells measured in metaphase at 12 hours and 100 uM concentration. It is filed as functional, Mus musculus. The gist of the method:
as §2

Experiment [15] has as its system L1210. Description: Effect on the mitosis of cultured L1210 cells measured in metaphase at 12 hours and 3 uM concentration. It is filed as functional, Mus musculus. The gist of the method:
as §2

In experiment [16] the test system is P388. Description: Compound was evaluated for antitumor activity against mice implanted with lymphatic leukemia P388 cells (10e6 tumor cells) after intraperitoneal administration of 75 mg/kg per injection (1-5 days). Format: functional. The conditions noted are these: Mus musculus, P388, ip. The gist of the method: (§3)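 Mice implanted ip with 10⁶ lymphocytic leukemia P388 cells; drug given ip on days 1-5. Read-out is % increase in life span (% ILS) versus untreated controls, reported at the highest nontoxic dose tested.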

Experiment [17] deals with L1210. Description: Effect on the mitosis of cultured L1210 cells measured in metaphase at 12 hours and 30 uM concentration. It is filed as functional, Mus musculus. The gist of the method: as §2
In experiment [18] the test system is L1210. Description: Effect of the compound(5 uM) on RNA synthesis in L1210 cells in culture measured as […]. It is filed as functional, Mus musculus.
The test system of experiment [19] is P388. Briefly: Compound was evaluated for antitumor activity against mice implanted with lymphatic leukemia P388 cells (10e6 tumor cells) after intraperitoneal administration of 300 mg/kg per injection (1-5 days). It is filed as functional. The following applies: Mus musculus, P388, ip. The gist of the method:
as §3

Experiment [20] concerns L1210. Description: Effect of the compound(10 uM) on DNA synthesis in L1210 cells in culture measured as incorporation of [3H]dThd. Format: functional, Mus musculus. The gist of the method: as §1
In experiment [21] the test system is L1210. Briefly: Effect of the compound(2.5 uM) on DNA synthesis in L1210 cells in culture measured as incorporation of [3H]L-Leu. Format: functional, Mus musculus. The conditions noted are these: in the assay text read “protein synthesis” for “DNA synthesis”. The gist of the method: as §1
The test system of experiment [22] is L1210. Briefly: Effect of the compound(2.5 uM) on RNA synthesis in L1210 cells in culture measured as […]. Format: functional, Mus musculus.
Experiment [23] has as its system P388. Description: Compound was evaluated for antitumor activity against mice implanted with lymphatic leukemia P388 cells (10e6 tumor cells) after intraperitoneal administration of 13 mg/kg per injection (1-5 days). It is filed as functional. The following applies: Mus musculus, P388, ip. The gist of the method:
as §3

Experiment [24] relates to L1210. Description: Effect of the compound(2.5 uM) on DNA synthesis in L1210 cells in culture measured as incorporation of [5-3H]-Urd. It is filed as functional, Mus musculus.
Experiment [25] concerns L1210. Briefly: Compound was tested in vivo against mitosis of […] metaphase after 12 hr at 400 mg/kg dose. Format: functional, Mus musculus. The gist of the method:
(§4)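 Mice implanted ip with L1210 leukemia cells got a single ip injection of test agent or control. Cells were harvested 6, 12 and 24 h after treatment and scored for percentage of cells in metaphase.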

Experiment [26] relates to L1210. Description: Compound was tested in vivo against mitosis of […] metaphase after 12 hr at 600 mg/kg dose. It is filed as functional, Mus musculus. The gist of the method: as §4
Experiment [27] concerns L1210. Description: Compound was tested in vivo against mitosis of […] metaphase after 24 hr at 400 mg/kg dose. It is filed as functional, Mus musculus. The gist of the method: as §4
Experiment [28] relates to L1210. Briefly: Compound was tested in vivo against mitosis of […] metaphase after 24 hr at 600 mg/kg dose. It is filed as functional, Mus musculus. The gist of the method:
as §4

The test system of experiment [29] is L1210. Briefly: Compound was tested in vivo against mitosis of […] metaphase after 6 hr at 400 mg/kg dose. It is filed as functional, Mus musculus. The gist of the method:
as §4

For experiment [30], the system named is L1210. Briefly: Compound was tested in vivo against mitosis of […] metaphase after 6 hr at 600 mg/kg dose. Format: functional, Mus musculus. The gist of the method: as §4
The subject of experiment [31] is L1210. Description: Effect of the compound(50 uM) on DNA synthesis in L1210 cells in culture measured as incorporation of [3H]L-Leu. Format: functional, Mus musculus. The conditions noted are these: in the assay text read “protein synthesis” for “DNA synthesis”. The gist of the method:
as §1

In experiment [32] the test system is L1210. Briefly: Effect of the compound(50 uM) on DNA synthesis in L1210 cells in culture measured as incorporation of [3H]dThd. Format: functional, Mus musculus. The gist of the method:
as §1

In experiment [33] the test system is L1210. Briefly: Effect of the compound(50 uM) on DNA synthesis in L1210 cells in culture measured as incorporation of [5-3H]-Urd. Format: functional, Mus musculus. The gist of the method: as §1
For experiment [34], the system named is L1210. Briefly: Effect of the compound(50 uM) on RNA synthesis in L1210 cells in culture measured as incorporation of [5-3H]-Urd. Format: functional, Mus musculus. The gist of the method: as §1
Experiment [35] has as its system L1210. Description: Effect on the mitosis of cultured L1210 cells measured ain metaphase t 12 hours and 3 uM concentration. It is filed as functional, Mus musculus. The gist of the method: as §2
The subject of experiment [36] is L1210. Description: Effect on the mitosis of cultured L1210 cells measured in metaphase at 12 hours and 50 uM concentration. Format: functional, Mus musculus. The gist of the method: as §2
Experiment [37] deals with L1210. Briefly: Effect on the mitosis of cultured L1210 cells measured in metaphase t 12 hours and 30 uM concentration. It is filed as functional, Mus musculus. The gist of the method:
as §2

Experiment [38] has as its system P388. Description: Compound was evaluated for antitumor activity against mice implanted with lymphatic leukemia P388 cells (10e6 tumor cells) after intraperitoneal administration of 240 mg/kg per injection (1-5 days). Format: functional. The conditions noted are these: Mus musculus, P388, ip. The gist of the method: as §3

Several values for one entry are separate records, joined by “and”; a condition that tells them apart may be missing. Equal entries are not always repeated.

Consider five molecules from ChEMBL document CHEMBL1126221, “Antimitotic agents: structure-activity studies with some pyridine derivatives” (J Med Chem, 1992).

For orientation: ILS means how much longer treated animals lived than controls. High values mean much gain in survival, low ones little gain in survival. For the molecule `CCOC(=O)Nc1cc(N(C)CC(O)c2ccccc2)c(N)c(N)n1` (stereo unspecified), the increase in lifespan (ILS) at 50 mg/kg in [1] worked out at 4%.

In general, IC50 refers to the concentration that inhibits the measured activity by half. A high value points to weaker potency in that assay. Consider `COC(=O)Nc1cc(NC(C)/C(=N/O)c2ccccc2)c([N+](=O)[O-])c(N)n1` (stereo unspecified), for which the Control in [2] was 40%; in experiment [4], 52%; in experiment [6] it was 26%; in experiment [7] it was 21%; in [8], 65%; in experiment [9], 64%. The Control was 79% in experiment [10]; 52% and 89% in experiment [11]; 86% in experiment [18]. Moreover, the “Uridine incorporation into DNA (% of control)” value in experiment [3] is 46% and 62%. The molecule also displayed an IC50 in [5] of 5.8 µM. The Cells in metaphase came out at 2% in experiment [12]; 3% in experiment [13]; 14% in experiment [14]; 3% in experiment [15]; 25% in experiment [17]. In addition, the increase in life span (ILS) at 75 mg/kg in experiment [16] came out at 82%.

Take `CCOC(=O)Nc1cc(NC(C)C(=O)c2ccccc2)c([N+](=O)[O-])c(N)n1` (stereo unspecified): in [5], it took 37 µM to reach half-maximal inhibition (IC50). Moreover, the ILS at 300 mg/kg in experiment [19] worked out at 2%.

Regarding `CCOC(=O)Nc1cc(NC(C)/C(=N/O)c2ccc(OC)cc2)c([N+](=O)[O-])c(N)n1` (stereo unspecified), the Control in [2] was determined as 82%; in experiment [20], 44%; in [4], 35%; in experiment [21], 69%; in [22], 55%; in experiment [10], 87%. Besides, the Control was 60% in experiment [11]; 78% and 73% in experiment [24]; 47% in experiment [18]. The “Uridine incorporation into DNA (% of control)” value in experiment [3] came out at 39%. In [5], the midpoint of inhibition, the IC50, lay at 4.2 µM. The Cells in metaphase is 2% in experiment [12]; 26% in [13]; 2% in experiment [14]; 6% in [15]; 24% in [17]. Also, the ILS at 13 mg/kg in experiment [23] was determined as 84%.

Consider `CCOC(=O)Nc1cc(NC(C)/C(=N/O)c2ccccc2)c([N+](=O)[O-])c(N)n1` (stereo unspecified), for which the Cells in metaphase in experiment [25] worked out at 0.8%; in experiment [26], 1.4%; in experiment [27], 1.6%; in [28] it was 0.4%; in experiment [29] it was 0.6%; in experiment [30] it was 0.9%. Besides, the Cells in metaphase in experiment [35] is recorded as 2%; in [12], 2%; in experiment [13], 3%; in [14], 5%; in [36] it was 14%; in [37], 4%. The Control in [2] was 79%; in experiment [4], 55%; in [6], 101%; in experiment [8], 25% and 13%; in experiment [9], 22%; in [31], 37%. For the same molecule, the Control in experiment [32] was 12%; in [33], 17%; in experiment [34] it was 24%. For the same molecule, in [3], the “Uridine incorporation into DNA (% of control)” value was 38% and 42%. In experiment [5], the IC50 turned out to be 32 µM. In experiment [38], this molecule showed an increase in life span (ILS) at 240 mg/kg of 80%.
